Test results reported in ChEMBL document CHEMBL1795256, “Synthesis and biological evaluation of novel aliphatic amido-quaternary ammonium salts for anticancer chemotherapy: part I” (2011).
The source made the active and inactive calls. The calls are words filed in the database; no cut-off is given here.

Tests used:
[1] = molecular target: Rho-related GTP-binding protein RhoB (Homo sapiens) (UniProt P62745); assay: Transactivation of RhoB expressed in human HeLa cells at 5 uM by dual renilla/firefly luciferase reporter assay; type: cell-based
Procedure, shortened: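 HeLa cells at 75–90% confluence were transiently cotransfected with a pGL2 firefly luciferase plasmid driven by the RhoB promoter (empty pGL2 vector as comparison) plus pRL-SV40 Renilla luciferase. Luciferase activity was measured after compound exposure in a dual-luciferase reporter read-out.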

PC-3 = assay: Growth inhibition of human PC3 cells by sulforhodamine B assay; type: functional
MDA-MB-231 = assay: Growth inhibition of human MDA-MB-231 cells by sulforhodamine B assay; type: functional
NUGC-3 = assay: Growth inhibition of human NUGC3 cells by sulforhodamine B assay; type: functional
HCT-15 = assay: Growth inhibition of human HCT15 cells by sulforhodamine B assay; type: functional
NCI-H23 = assay: Growth inhibition of human NCI-H23 cells by sulforhodamine B assay; type: functional
ACHN = assay: Growth inhibition of human ACHN cells by sulforhodamine B assay; type: functional

Sequence of Rho-related GTP-binding protein RhoB (Homo sapiens) (P62745 whole entry): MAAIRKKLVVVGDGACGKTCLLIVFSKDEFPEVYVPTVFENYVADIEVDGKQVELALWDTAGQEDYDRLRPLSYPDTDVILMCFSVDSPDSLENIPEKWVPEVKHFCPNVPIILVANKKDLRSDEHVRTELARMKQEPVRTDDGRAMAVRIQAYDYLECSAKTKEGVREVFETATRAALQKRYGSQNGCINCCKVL

SMILES | Activity [1] | GI50 (PC-3) | GI50 (MDA-MB-231) | GI50 (HCT-15) | GI50 (NCI-H23) | GI50 (ACHN) | GI50 (NUGC-3)
CCCCCCCCCCCCCCCCCCCCCC(=O)N1CC[N+](C)(CC)CC1 | – | 850 nM | 2010 nM | 1690 nM | 2600 nM | 1900 nM | 1220 nM
CCCCCCCCCCCCCCCCCCOP(=O)([O-])OC1CC[N+](C)(C)CC1 [PERIFOSINE] | – | 440 nM | 2860 nM | 1250 nM | 4210 nM | 4560 nM | 540 nM
CCCCCCCCCCCC(=O)N1CC[N+](C)(C)CC1 | inactive | 580 nM | 3530 nM | inactive | inactive | inactive | 1730 nM
CCCCCCCCCCCCCCCCCCCCCC(=O)N1CC[N+](C)(Cc2ccccc2)CC1 | – | 1240 nM | 1980 nM | 2530 nM | 2950 nM | 4740 nM | 1900 nM
CCCCCCCCCCCCCCCC(=O)N1CC[N+](CC)(Cc2ccccc2)CC1 | – | 550 nM | 1160 nM | inactive | 1760 nM | 920 nM | 460 nM
CCCCCCCCCCCCCCCCCCCCCC(=O)N1CC[N+](C)(C)CC1 | inactive | 990 nM | 3510 nM | 2410 nM | 3000 nM | 2390 nM | 1150 nM
CCCCCCCCCCCCCCCCCCCCCCCC(=O)N1CC[N+](C)(C)CC1 | inactive | 4790 nM | inactive | inactive | inactive | inactive | inactive
CCCCCCCCCC(=O)N1CC[N+](C)(C)CC1 | inactive | inactive | inactive | inactive | inactive | inactive | inactive
C=CC[N+]1(CC)CCN(C(=O)CCCCCCCCCCCCCCCCCCCCC)CC1 | Active | 1470 nM | 2530 nM | 2780 nM | 3940 nM | 3380 nM | 1540 nM

Now from value to molecule, other results behind:

Activity [1] | GI50 (PC-3) | GI50 (MDA-MB-231) | GI50 (HCT-15) | GI50 (NCI-H23) | GI50 (ACHN) | SMILES | GI50 (NUGC-3)
Active | 370 nM | 680 nM | 1330 nM | 880 nM | 500 nM | C=CC[N+]1(CC)CCN(C(=O)CCCCCCCCCCCCCCC)CC1 | 270 nM
Active | 310 nM | 1630 nM | 540 nM | 1740 nM | 1390 nM | CCCCCCCCCCCCCCCCCCCC(=O)N1CC[N+](C)(C)CC1 | 420 nM
– | 960 nM | 3160 nM | 2130 nM | 3070 nM | 2370 nM | C=CC[N+]1(C)CCN(C(=O)CCCCCCCCCCCCCCCCCCCCC)CC1 | 1530 nM
Active | 290 nM | 890 nM | 850 nM | 1580 nM | 1010 nM | CCCCCCCCCCCCCC(=O)N1CC[N+](C)(C)CC1 | 560 nM
– | 800 nM | 2050 nM | 1800 nM | 3650 nM | 1890 nM | CCCCCCCCCCCCCCCC(=O)N1CC[N+](C)(CC)CC1 | 580 nM
– | 530 nM | 1620 nM | 810 nM | 2700 nM | 2740 nM | CCCCCCCCCCCCCCCCCC(=O)N1CC[N+](C)(C)CC1 | 560 nM
Active | 480 nM | 1440 nM | 580 nM | 2340 nM | 1040 nM | CCCCCCCCCCCCCCCC(=O)N1CC[N+](C)(C)CC1 | 290 nM
– | 510 nM | 1450 nM | 5060 nM | 2050 nM | 1980 nM | CCCCCCCCCCCCCCCC(=O)N1CC[N+](C)(Cc2ccccc2)CC1 | 1000 nM
Active | inactive | inactive | inactive | inactive | inactive | C=CC[N+]1(C)CCN(C(=O)CCCCCCCCCCCCCCC)CC1 | inactive
